The text below walks through data of PubChem BioAssay.

A short description of test [1]: inhibitors of TNFa-induced NFkB p65 translocation, primary screen, imaging, HUVEC, MLSMR starter and 10KST1 sets (AID 438;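 active means inhibition above 20% together with a positive visual image hit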;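 further: compound added about 3h40 before a 20 min TNFalpha stimulation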;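 on inhibition: signal is the nuclear over cytoplasmic p65 intensity ratio per well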). To be noted: HUVEC TNFa-induced p65 nuclear translocation; cell count: measured here: nuclei count (cytotoxicity indicator), at 2.08 µM; inhibition: at 2 µM, stronger effect = higher value, 0% TNFa-plus-vehicle, 100% no-TNFa wells.
A short description of test [2]: inhibitors of mutant huntingtin aggregation, primary screen, imaging, exon1htt(103Q)mCFP cells, high-content imaging (AID 483;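 active means visual image review flags a hit and inhibition of aggregation exceeds 20%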;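 further: compound exposure lasted 3 days before fixation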;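 on nuclei count: percent of the per-plate median nuclei count of sample wells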). The following applies: exon1htt(103Q)mCFP cell line, aggregate imaging, at 2 µM; inhibition of aggregation: stronger effect = higher value; nuclei count: measured here: cell count, toxicity.
Test [3] is described as follows: inhibitors of E-selectin induction by TNFa, primary screen, imaging, HUVEC, immunofluorescence, MLSMR starter and 10KST1 sets (AID 487;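 active means visually confirmed hit in the image check and inhibition above 20%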;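 on inhibition: signal is fraction of cell area covered by stained E-selectin grains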;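 on nuclei count: 100% = median nuclei count of all wells on the same plate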). The following applies: HUVEC TNFalpha-induced E-selectin immunofluorescence imaging, at 2 µM; inhibition: stronger effect = higher value; nuclei count: measured here: cell number, toxicity.
The target in test [4] is Voltage-gated potassium channel subunit beta-2 (Rattus norvegicus) (UniProt P62483). Description: KvBeta enzyme negative modulators, primary screen, biochemical, NADPH fluorescence (AID 622;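 active means fluorescence slope higher than the sample average by over 3 SD, cut at about -0.22 in these data, passing the limit was not always enough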;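 further: slope of raw intensity against log time taken from 70 to 1610 s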). The following applies: recombinant KvBeta, 4-cyanobenzaldehyde reduction, at 10 µM, stronger effect = higher value.
Test [5] shares this target. Description: KvBeta positive modulators, primary screen, biochemical, NADPH fluorescence (AID 623;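 active means NADPH fluorescence slope more negative than the mean of all samples by about 3 SD, 99.7% confidence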;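 further: fluorescence intensity change per second fitted from 20 to 320 s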). To be noted: Recombinant KvBeta, NADPH fluorescence decrease slope, 10 min; at 10 µM; stronger effect = lower value.
The target of test [6] is Muscarinic acetylcholine receptor M4 (Homo sapiens) (UniProt P08173). Briefly: compounds altering M4/GIRK thallium flux, either direction, primary screen, M4 allosteric agonist project, cell-based, HEK293 M4/GIRK, BTC-AM (AID 625;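 active means fluorescence slope after compound addition differing from the mean of all tested samples at 99.7% confidence, mostly higher but some lower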;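 further: thallium influx through GIRK channels coupled to M4 in HEK293 cells with BTC-AM dye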). To be noted: at 10 µM, actives lie on both sides. A digest of the protocol:
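Material – HEK293 cells with M4 receptor and GIRK channels · Buffer or medium – pH 7.3 thallium assay buffer · Doses – one dose, 10 µM final · Timing – cells overnight at 37 °C, BTC-AM loading 1 h, reads 2 min total · Measured by – kinetic fluorescence with BTC-AM dye · Controls – carbachol and DMSO controls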

Test [7] can be described thus: inhibitors of Sendai virus-induced IRF3 signaling, primary screen, TLR/RLR signaling modifier project, cell-based, Sendai virus stimulus, luciferase, 10K MLSCN set (AID 602276).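 Further: firefly luciferase from ISG56 promoter only with Renilla not read in this screen; 0% = Sendai virus plus DMSO and 100% = medium plus DMSO without virus.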 The following applies: HEK293 RL24 IRF3 luciferase reporter, at 10 µM, stronger effect = higher value.
Test [8] is described as follows: inhibitors of poly I:C-induced TLR3 signaling, primary screen, cell-based, poly I:C stimulus, luciferase, 10K MLSCN set (AID 602277;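 active means inhibition of the reporter signal at or above 50%; inactive means inhibition below 50%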). To be noted: HEK293-TLR3 RL24 IRF3 luciferase reporter, at 10 µM, stronger effect = higher value. A general note: Reporter assays use an easily measured gene product as a stand-in for the process of interest.

The source made the active and inactive calls.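 How the source made its calls, unless noted: active means inhibition at or above 50% at 10 µM; inactive means inhibition below 50%.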

Voltage-gated potassium channel subunit beta-2 (Rattus norvegicus), sequence (P62483 whole entry, looked up): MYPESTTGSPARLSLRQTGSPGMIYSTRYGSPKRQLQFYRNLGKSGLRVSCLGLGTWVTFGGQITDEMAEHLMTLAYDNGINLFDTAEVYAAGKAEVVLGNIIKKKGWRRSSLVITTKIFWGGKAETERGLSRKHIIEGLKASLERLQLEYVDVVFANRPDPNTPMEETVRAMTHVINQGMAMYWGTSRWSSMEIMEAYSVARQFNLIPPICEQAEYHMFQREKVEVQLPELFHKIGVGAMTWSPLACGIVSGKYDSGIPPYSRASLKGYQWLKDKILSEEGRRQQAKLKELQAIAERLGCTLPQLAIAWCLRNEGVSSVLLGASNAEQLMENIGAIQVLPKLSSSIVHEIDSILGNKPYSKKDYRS
Muscarinic acetylcholine receptor M4 (Homo sapiens), sequence (P08173 whole entry, looked up): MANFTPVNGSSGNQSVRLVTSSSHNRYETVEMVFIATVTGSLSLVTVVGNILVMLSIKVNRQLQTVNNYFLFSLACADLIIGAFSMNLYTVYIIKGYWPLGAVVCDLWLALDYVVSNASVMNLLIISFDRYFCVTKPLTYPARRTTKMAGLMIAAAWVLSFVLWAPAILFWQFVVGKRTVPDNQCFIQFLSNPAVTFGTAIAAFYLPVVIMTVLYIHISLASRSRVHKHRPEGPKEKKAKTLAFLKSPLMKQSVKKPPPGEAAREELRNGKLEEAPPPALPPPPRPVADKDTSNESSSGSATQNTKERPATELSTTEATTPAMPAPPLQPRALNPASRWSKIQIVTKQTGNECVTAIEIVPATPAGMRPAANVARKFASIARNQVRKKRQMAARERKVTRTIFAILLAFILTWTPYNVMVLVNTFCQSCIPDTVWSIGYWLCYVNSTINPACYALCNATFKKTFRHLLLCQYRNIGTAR

By inhibition is commonly meant the drop in the measured response relative to a control, in per cent. For the compound `COCCN1C(=O)C(=O)/C(=C(/O)c2cccc(OC)c2)C1c1ccncc1` (centres undefined), the cell count in test [1] is 272. The inhibition was 22.2% (inactive) in test [1], 54.5% (inactive) in test [3], 13.1% (inactive) in test [7] and 15.1% (inactive) in test [8]. Also, in test [2], the inhibition of aggregation was 17.9% (inactive). In addition, the nuclei count in test [2] is 95.1%; in test [3], 92.1%. The fluorescence slope in test [4] was -0.578 (inactive); in test [6], 0.00539 (inactive). The NADPH fluorescence slope in test [5] is -8.8e-06 (inactive).
Take `CCN(CCNC(=O)C1CCN(S(=O)(=O)CC)CC1)c1ccccc1`: the cell count in test [1] was found to be 446. Also, the inhibition in test [1] is -14.7% (inactive); in test [3], -93.7% (inactive); in test [7], 15.8% (inactive); in test [8] it was 11.8% (inactive). Further, in test [2], the inhibition of aggregation was 5.7% (inactive). The nuclei count in test [2] amounted to 86.2%; in test [3], 106%. The fluorescence slope is -0.254 (inactive) in test [4] and 0.00662 (inactive) in test [6]. Moreover, in test [5], the NADPH fluorescence slope is -2.8e-05 (inactive).
For `CCn1c(=O)cc(SCC(=O)Nc2ccc3c(c2)OCO3)c2ccccc21`, the cell count in test [1] was determined as 368. The inhibition in test [1] was 3.1% (inactive); in test [3] it was -7.2% (inactive); in test [7], -16.8% (inactive); in test [8] it was -13.5% (inactive). The inhibition of aggregation in test [2] was 1.5% (inactive). For the same compound, the nuclei count in test [2] is 97.6%; in test [3], 115%. For the same compound, the fluorescence slope was -0.432 (inactive) in test [4] and 0.00544 (inactive) in test [6]. The NADPH fluorescence slope in test [5] was 4e-05 (inactive).
With `CNC(=O)CN(C#N)c1nc(N(C)C)nc(N(C)C)n1`, the cell count in test [1] is 349. The inhibition in test [1] is -2.3% (inactive); in test [3] it was -47.6% (inactive); in test [7] it was 6.17% (inactive); in test [8], 10.6% (inactive). Moreover, the inhibition of aggregation in test [2] is 5.1% (inactive). Further, the nuclei count in test [2] was 92.5%; in test [3], 114%. The fluorescence slope in test [4] is -0.553 (inactive); in test [6], 0.00632 (inactive). In addition, in test [5], the NADPH fluorescence slope is -2.5e-05 (inactive).
Consider `c1coc(-c2nnc(-c3cccs3)o2)c1`, for which the cell count in test [1] came to 497. Moreover, the inhibition in test [1] was -1.7% (inactive); in test [3] it was -7.2% (inactive); in test [7], -25.9% (inactive); in test [8], -87.8% (inactive). For the same compound, the inhibition of aggregation in test [2] is 13.3% (inactive). The results for the nuclei count in test [2] and in test [3] were 75% and 115%, respectively. Further, the results for the fluorescence slope in test [4] and in test [6] were -0.51 (inactive) and 0.00586 (inactive), respectively. Also, in test [5], the NADPH fluorescence slope is -6.6e-07 (inactive).
As to `COCCn1c(N)c(C(=O)Nc2sc3c(c2C(=O)OC)CCCC3)c2nc3ccccc3nc21`, the cell count in test [1] worked out at 670. Also, the inhibition was 14.9% (inactive) in test [1], 5.1% (inactive) in test [3], 19.4% (inactive) in test [7] and 9.11% (inactive) in test [8]. Also, the inhibition of aggregation in test [2] is 21.8% (inactive). Besides, the figures for the nuclei count in test [2] and in test [3] were 84.1% and 100%, respectively. Further, the fluorescence slope in test [4] was -0.57 (inactive); in test [6], 0.00595 (inactive). In addition, in test [5], the NADPH fluorescence slope was 4.8e-06 (inactive).
As for `O=C(CCn1c(=O)sc2ccccc21)NC1=NCCS1`, the cell count in test [1] worked out at 620. For the same compound, the inhibition in test [1] was -25.8% (inactive); in test [3], -118% (inactive); in test [7] it was -9.67% (inactive); in test [8], -5.87% (inactive). Besides, the inhibition of aggregation in test [2] is 8.6% (inactive). The figures for the nuclei count in test [2] and in test [3] were 102% and 121%, respectively. Further, the fluorescence slope was -0.464 (inactive) in test [4] and 0.00544 (inactive) in test [6]. Further, the NADPH fluorescence slope in test [5] is 8e-05 (inactive).
Turning to `O=C(CCn1c(=O)oc2ccccc21)NCCN1CCc2ccccc2C1`, in test [1], the cell count turned out to be 375. The inhibition in test [1] is 7.2% (inactive); in test [3] it was -315% (inactive); in test [7] it was 15.7% (inactive); in test [8], 29.6% (inactive). The inhibition of aggregation in test [2] is 5.1% (inactive). The nuclei count in test [2] was 93.1%; in test [3], 108%. Besides, the fluorescence slope in test [4] was -0.451 (inactive); in test [6], 0.00577 (inactive). In test [5], the NADPH fluorescence slope is -2.5e-05 (inactive).
In the case of `CC1(C)CC(=O)C(C=NCCc2ccc(S(N)(=O)=O)cc2)=C(O)C1`, in test [1], the cell count was 601. Further, the inhibition in test [1] was -6.1% (inactive); in test [3], -11.3% (inactive); in test [7], 13.2% (inactive); in test [8] it was 20.3% (inactive). In addition, the inhibition of aggregation in test [2] was -14.5% (inactive). In addition, the nuclei count in test [2] was 114%; in test [3], 102%. In addition, the figures for the fluorescence slope in test [4] and in test [6] were -0.426 (inactive) and 0.00589 (inactive), respectively. Further, the NADPH fluorescence slope in test [5] is -8.3e-05 (inactive).
As to `Cc1ccccc1CS(=O)(=O)Cc1ccc(C(=O)NCCCN2CCOCC2)o1`, the cell count in test [1] worked out at 434. The inhibition is 5% (inactive) in test [1], -156% (inactive) in test [3], -17.1% (inactive) in test [7] and -16.4% (inactive) in test [8]. In addition, the inhibition of aggregation in test [2] was -1.9% (inactive). For the same compound, the nuclei count in test [2] worked out at 99%; in test [3] it was 120%. The fluorescence slope is -0.586 (inactive) in test [4] and 0.00703 (inactive) in test [6]. Besides, the NADPH fluorescence slope in test [5] was -2.7e-05 (inactive).
Consider `O=C(c1ccc(-c2cccc(C(F)(F)F)c2)o1)N1CCOCC1`, for which the cell count in test [1] was 482. Moreover, the inhibition in test [1] is 4.3% (inactive); in test [3] it was 10.8% (inactive); in test [7], -39.9% (inactive); in test [8] it was -93.2% (inactive). For the same compound, the inhibition of aggregation in test [2] was -17.9% (inactive). Moreover, the nuclei count in test [2] worked out at 117%; in test [3] it was 99.9%. Moreover, the fluorescence slope was -0.544 (inactive) in test [4] and 0.00523 (inactive) in test [6]. Moreover, in test [5], the NADPH fluorescence slope is -3.4e-05 (inactive).
With `O=C(CCCCCn1c(SCc2ccncc2)nc2ccccc2c1=O)NCc1ccco1`, the cell count in test [1] is 458. The inhibition in test [1] is -10.3% (inactive); in test [3], -25.1% (inactive); in test [7] it was 8.7% (inactive); in test [8], 15.5% (inactive). For the same compound, the inhibition of aggregation in test [2] was -29.8% (inactive). For the same compound, the nuclei count in test [2] is 109%; in test [3] it was 94.5%. Moreover, the fluorescence slope in test [4] is -0.498 (inactive); in test [6] it was 0.00498 (inactive). Also, the NADPH fluorescence slope in test [5] was -1.1e-05 (inactive).
Consider `Cc1nc2cc(NC(=O)N3CC4(C)CC3CC(C)(C)C4)ccc2n1C` (centres undefined), for which the cell count in test [1] worked out at 657. For the same compound, the inhibition was 2.1% (inactive) in test [1], 11.9% (inactive) in test [3], -4.69% (inactive) in test [7] and 16.4% (inactive) in test [8]. In test [2], the inhibition of aggregation was 6.5% (inactive). Also, the results for the nuclei count in test [2] and in test [3] were 104% and 105%, respectively. The fluorescence slope in test [4] is -0.484 (inactive); in test [6], 0.00526 (inactive). Moreover, the NADPH fluorescence slope in test [5] is -8.2e-05 (inactive).
For the compound `CCN1CCN(C(=O)c2ccc3c(=O)n(CCC4=CCCCC4)c(=O)[nH]c3c2)CC1`, the cell count in test [1] is 465. Further, the inhibition in test [1] is 3.4% (inactive); in test [3] it was -29.3% (inactive); in test [7] it was -36.8% (inactive); in test [8], -73.5% (inactive). In test [2], the inhibition of aggregation was -14% (inactive). The nuclei count in test [2] came to 95.8%; in test [3], 114%. For the same compound, the fluorescence slope was -0.576 (inactive) in test [4] and 0.00535 (inactive) in test [6]. The NADPH fluorescence slope in test [5] is -7.8e-05 (inactive).
